From ChEMBL document CHEMBL2384906, “Biological activity, design, synthesis and structure activity relationship of some novel derivatives of curcumin containing sulfonamides” (Eur J Med Chem, 2013)

System: Mus musculus
Experiment: Antiinflammatory activity in mouse assessed as inhibition of carrageenan-induced increase in paw volume at 100 mg/kg, ip administered 1 hr prior to carrageenan challenge measured after 3 hrs relative to control
Format: functional
Conditions: route intraperitoneal
Outline: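 Mice were fasted 2 h and placed in groups of five. Controls received saline i.p. Phenylbutazone was given at 100 mg/kg i.p., curcumin at 200 mg/kg i.p., and derivatives at 200 mg/kg. After 1 h, 0.1 mL of 1% carrageenan in saline was injected subplantar into the right hind paw. Paw volume was followed by plethysmometer for 3 h, and % inhibition was calculated as (Vc − Vt)/Vc × 100.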

With `CCCCC1C(=O)N(c2ccccc2)N(c2ccccc2)C1=O` [PHENYLBUTAZONE] as the molecule, how does the inhibition in vivo at 100 mg/kg read?
The inhibition in vivo at 100 mg/kg was 70.9%.
